PvdQ inh – P. aeruginosa PvdQ acylase inhibitors, primary screen, biochemical, fluorescence, plate reader and imaging, single point. PvdQ acylase [Pseudomonas aeruginosa LESB58]. purified PvdQ acylase. inhibition, % at 10 µM. actives 0.063% (n = 340,000). AID 488965, 2010; in the data active = inhibition above about 30%, passing the limit was not always enough;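 also: 0% = vehicle neutral wells and 100% = reference inhibitor wells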
IMP-1 inh – IMP-1 metallo-beta-lactamase inhibitors, primary screen, biochemical, epi-absorbance readout, Pseudomonas aeruginosa enzyme. metallo-beta-lactamase IMP-1 (Pseudomonas aeruginosa). purified IMP-1, nitrocefin hydrolysis, epi-absorbance fluorescence. inhibition, % at 5.6 µM. actives 0.45% (n = 290,000);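 active = inhibition above the mean plus 3 SD of all compounds in the same screening run, cut at about 4.5% in these data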;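 also: 0% = IMP-1 with DMSO and 100% = DMSO wells lacking enzyme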
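Material – recombinant IMP-1 enzyme, purified · Amount – IMP-1 0.2 nM before substrate addition · Medium – HEPES buffer pH 7.1 with ZnSO4 and Brij 35 · Timing – 25 °C, 15 min preincubation, 25 min reaction · Measured by – plate fluorescence quenching by hydrolysis product, ex 480/em 530 nm · Read-out – percent enzyme inhibition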
PHOSPHO1 block – PubChem AID 1565; Phosphoethanolamine/phosphocholine phosphatase (Homo sapiens), Q8TCT1; recombinant PHOSPHO1, absorbance phosphatase assay; inhibition, % at 13.3 µM; actives 1.1% (n = 290,000); in the data active = inhibition above about 60%
Target sequence (Q8TCT1 whole entry, looked up): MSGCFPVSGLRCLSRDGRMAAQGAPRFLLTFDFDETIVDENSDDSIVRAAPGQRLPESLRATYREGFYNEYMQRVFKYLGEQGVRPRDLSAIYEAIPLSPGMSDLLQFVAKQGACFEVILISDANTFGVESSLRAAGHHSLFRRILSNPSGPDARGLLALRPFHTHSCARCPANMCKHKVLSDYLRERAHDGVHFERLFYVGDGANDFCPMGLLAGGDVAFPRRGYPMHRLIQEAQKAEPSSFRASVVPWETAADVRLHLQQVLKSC
CR mimetic SO – reduction of superoxide in aged yeast, primary screen, HTS. superoxide response (% of plate mean), % at 10 µM. S. cerevisiae aged cells, superoxide DHE fluorescence; stronger effect = lower value. actives 0.18% (n = 330,000);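 active = superoxide response under a set limit, about three screen SD below normal, cut at about 65% in these data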;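 also: yeast aged for seven days with compound at 30 °C before DHE staining; 100% = average MFI of all compound-treated wells on the plate with controls excluded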
VIM-2 inhibitor – VIM-2 metallo-beta-lactamase inhibitors, primary screen, biochemical, epi-absorbance readout, Pseudomonas aeruginosa enzyme; purified VIM-2, nitrocefin hydrolysis, epi-absorbance fluorescence; actives 0.89% (n = 290,000); inhibition, % at 5.6 µM; AID 1527, 2009;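 active = inhibition above the mean of all tested compounds plus 3 SD, cutoff set per screening run, cut at about 7.5% in these data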;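 also: red hydrolysis product quenches plate fluorescence so inhibitors raise well fluorescence; 0% = enzyme with DMSO and 100% = DMSO without enzyme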
* = called active by the depositor; nt = no result shown. Compounds with a hit are over-represented: about 2.2% of the library has one in this group of screens.

SMILES	PvdQ inh	IMP-1 inh	PHOSPHO1 block	CR mimetic SO	VIM-2 inhibitor
COC(=O)c1cc(OC)c(OC)cc1N=CC1=C(O)CC(C)(C)CC1=O	-2.9	5.1*	-3.5	102.2	0.7
Cc1noc(C)c1NC(=O)N(C)C[C@H]1Oc2ccc(NC(=O)Cn3cnnn3)cc2C(=O)N([C@H](C)CO)C[C@@H]1C	-11.0	nt	nt	66.5	nt
Cc1cc(C)n(-c2nc(SCCN(C)C)c3c4c(sc3n2)CCCC4)n1	5.6	-2.5	6.0	101.2	2.5
COc1ccc(CC(=O)Nc2cccc(-c3csc(C)n3)c2)cc1	8.7	-0.3	12.5	92.7	-2.2
C[n+]1ccc(/C=C/c2c[nH]c3ccc(F)cc23)cc1	-13.8	4.6*	-65.3	103.4	6.0
Cc1c(OCC(=O)N[C@H](C(=O)O)c2ccccc2)ccc2c3c(c(=O)oc12)CCCC3	-6.4	-5.3	23.4	120.6	11.6*
S=c1[nH]nc(-c2ccccn2)n1/N=C/c1ccc(-c2ccccc2Br)o1	-6.9	-3.6	61.6*	nt	-1.2
COc1cc(-c2onc3ccc(Br)cc23)cc(OC)c1OC	-12.3	-0.4	49.0	110.5	2.9
C#CCOCCOCCOCCNc1nc(N2CCOCC2)nc(N2CCN(C(=O)Cn3cc(CCCCN)nn3)CC2)n1	-13.8	nt	nt	nt	nt
Cc1cc(SCC(=O)c2cccs2)nc2ccccc12	-22.3	-0.7	1.1	85.6	0.8
O=C(CSc1ncn(-c2ccccc2)n1)Nc1ccc2c(c1)OCO2	-8.3	-4.0	81.5*	102.1	-2.5
CCN(CC)S(=O)(=O)c1cccc(C(=O)N/N=C2\CCCC(=O)C2)c1	4.1	5.8*	24.6	94.8	3.9
Cc1nc2ccccc2c2oc(C(=O)NC3CC3)cc12	-5.5	-0.2	2.7	85.1	8.4*
COc1ccc(NC(=O)CSc2nnc(CCC(=O)Nc3ccc(C)c(Cl)c3)n2C)cc1	2.0	-1.9	25.3	130.0	-0.5
CCC(C)(C)C1CCC(=NNC(=S)Nc2ccccc2)CC1 (stereo not drawn)	-0.9	-2.2	-0.7	94.9	-2.7
Cc1ccc(S(=O)(=O)Nc2ccc3cc([N+](=O)[O-])ccc3c2[N+](=O)[O-])cc1	2.0	nt	nt	nt	nt
CCOc1ccc(CNC(=O)Cn2nc(C)c3c(C)n(-c4ccc(C)cc4)nc3c2=O)cc1	-8.8	10.8*	52.8	101.1	0.4
Oc1ccc(-c2nc(=S)[nH][nH]2)cc1	2.3	-6.5	15.0	79.8	-3.4
O=C(c1cc(Cl)nc2ccccc12)N1CCN(S(=O)(=O)c2ccccc2[N+](=O)[O-])CC1	-2.8	4.5*	9.8	nt	-0.9
O=C(N/N=C/c1ccc(OC(=O)c2ccc([N+](=O)[O-])cc2)cc1)c1cccnc1	-9.5	-4.2	62.8*	108.6	-3.2
Cn1c(CO)cnc1SCc1c(Cl)cccc1Cl	-12.5	-1.7	74.0*	94.2	0.0
Cn1c(CCN2CCOCC2)nc2cc(NC(=O)c3cccs3)ccc21	4.8	-2.7	64.3*	103.4	0.2
CCOC(=O)c1cnc(-n2nc(C)cc2C)nc1NC1CCCC1	-3.3	-3.5	15.9	116.7	8.4*
CC(C)Cn1c(N)c(C(=O)COC(=O)/C=C/c2ccccc2)c(=O)n(C)c1=O	5.5	nt	nt	103.7	nt
CN(c1ccccc1)S(=O)(=O)c1ccc2ccccc2c1	-13.5	-2.8	29.0	108.2	0.0
SMILES	PvdQ inh	IMP-1 inh	PHOSPHO1 block	CR mimetic SO	VIM-2 inhibitor
CCN(CC)C1CCN(c2nc3nonc3nc2NCCOC)C1 (stereo not drawn)	-11.5	-2.8	9.7	97.6	-2.5
COc1ccccc1Nc1nnc(SCC(=O)c2cc(C)n(CC3CCCO3)c2C)s1 (stereo not drawn)	1.9	-0.6	93.4*	95.6	-0.4
Cc1nn2c(-c3cccc(NC(=O)c4ccco4)c3)nnc2c2ccccc12	1.0	3.3	9.7	97.4	9.8*
CCC(C)NC(=O)c1cc2c(=O)n(CC)c3ccccc3c2s1 (stereo not drawn)	-15.6	-1.4	-51.1	107.2	8.0*
COC(=O)c1cc(Br)c(N)cc1OC	-10.5	-3.5	61.0*	107.7	-2.7
CC(C)N(C)Cc1nnnn1CC(=O)N(C)Cc1ccc(F)cc1	-11.7	-2.2	40.3	87.7	-1.6
CCCCCCN(C(=O)CCCCCN1C(=O)NC(c2ccccc2)C(C(=O)OCc2ccccc2)=C1C)C(C(=O)NCCCC)c1ccc(OCC(=O)OC)c(C(=O)OC)c1 (stereo not drawn)	nt	nt	8.9	nt	nt
CSCCC(NC(=O)c1cccc(S(=O)(=O)N2CCN(C(C)=O)CC2)c1)c1nc2ccccc2[nH]1 (stereo not drawn)	0.5	nt	nt	nt	nt
CCOC(=O)c1cnc2c(C)cc(C)cc2c1NCCCN1CCOCC1	4.8	0.3	14.9	95.5	9.6*
O=Cc1ccc(OCc2cn(CC(=O)c3ccc(O)cc3)nn2)cc1	-2.4	nt	nt	nt	nt
O=C(NC(=S)Nc1ccccc1Cl)c1csnn1	-4.1	0.3	65.0*	115.4	-2.4
COc1cc(OC)cc(C(=O)NNC(=O)CCC(=O)c2cc(C)sc2C)c1	-13.5	nt	nt	111.9	nt
CN(C(=O)CSc1nnc(Cc2cccc3ccccc23)n1N)C1CCS(=O)(=O)C1 (stereo not drawn)	-9.0	-0.2	88.2*	80.5	-2.0
O=C(NC1CCCCC1)c1sc(=S)n2c1[nH]c(=O)c1ccccc12	-5.0	-2.2	75.6*	103.5	-0.2
CC(C)c1nc(Cl)c(C#N)c2c1CSC(C)(C)C2	2.8	1.8	11.3	124.1	0.1
COc1ccc(CN2C(=NC(=O)C3CC3)SC3CS(=O)(=O)CC32)cc1OC (stereo not drawn)	-16.3	-3.9	12.0	103.6	-0.9
C=CCN1CCc2nc(N)sc2CC1	4.7	-2.1	1.1	nt	-2.6
CC(SC1=NCCN1S(=O)(=O)c1ccccc1)c1ccccc1 (stereo not drawn)	-13.3	-3.1	61.0*	103.8	-2.8
COc1cccc(NC(=O)C(=O)NCCC2CCCCN2S(=O)(=O)c2cccs2)c1 (stereo not drawn)	4.4	nt	nt	100.7	nt
COc1cccc(-n2sc3c(c2=S)-c2cc(OC)ccc2NC3(C)C)c1	-4.9	-4.5	87.9*	96.1	-2.6
c1csc(-c2nnc(N3CCCCCC3)c3ccccc23)c1	-14.0	-4.0	6.0	89.6	-2.1
COc1nnc(-c2ccc(C)c(S(=O)(=O)NCC3CCCO3)c2)c2ccccc12 (stereo not drawn)	3.2	-1.0	27.9	108.8	4.5
c1ccc2oc(-c3[nH]ncc3CN(Cc3ccncc3)CC3CCCO3)cc2c1 (stereo not drawn)	-6.0	-3.0	60.1*	80.8	-2.6
CC(C)[N+](C)(C)CC(O)CN(c1ccccc1)c1ccccc1 (stereo not drawn)	-8.0	-0.2	85.1*	86.4	2.5
Cc1ccccc1NC(=O)CSc1nc(N)c(C#N)c(-c2cccs2)c1C#N	-1.2	12.3*	17.3	105.2	-3.7
COc1ccc(C(=O)NNC(=S)NC(=O)/C=C/c2cccs2)cc1	-3.2	-3.6	89.7*	111.9	-3.2
COc1ccc(OC)c(-c2cc(C(=O)NCCCn3ccnc3)no2)c1	-7.1	0.2	21.0	102.2	8.4*
CCOc1ccc(NC(=O)NCc2ccco2)cc1	-7.1	-1.7	67.1*	98.3	-0.9
Cc1ccc(-c2c(NCCc3ccccc3)c(=O)c2=O)cc1	3.9	5.3*	13.7	107.0	-0.8

Compound activity as filed in PubChem.
